# An excerpt weighted towards active compounds, which were near 3.5% of everything screened.
# RGS4 pot – RGS4 potentiators or activators, primary screen, cell-based, HEK293 M3R inducible RGS4, calcium flux. carbachol calcium flux Fluo4; stronger effect = lower value. B-score at 10 µM. 310,000 tested, 0.92% active;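 active = B-score of the integrated calcium signal more than 4 SD below the library mean, with starting fluorescence not abnormally high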;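 also: negative B-score means reduced calcium response which marks RGS4 activation or potentiation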
#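 Also added: carbachol at ECmax as muscarinic agonist stimulus; Assay system: HEK293 cells with stable M3R and inducible RGS4; Timing: overnight RGS4 induction, 30 min dye load 37 °C, 20 min compound RT; Measured by: Fluo4-AM (2 µM) calcium-flux fluorescence, kinetic read.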
# MrgX1 ag – agonists of human MrgX1 receptor, primary screen, HEK293 cells, Fluo-4 calcium flux; B-score at 10 µM; Fluo-4 calcium fluorescence, agonist mode; stronger effect = higher value; 310,000 tested, 0.44% active;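 active = calcium response B-score plate-corrected fluorescence ratio at least 3 library SD, with starting fluorescence B-score inside 5 SD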
# Target sequence (Q96LB2 whole entry, looked up): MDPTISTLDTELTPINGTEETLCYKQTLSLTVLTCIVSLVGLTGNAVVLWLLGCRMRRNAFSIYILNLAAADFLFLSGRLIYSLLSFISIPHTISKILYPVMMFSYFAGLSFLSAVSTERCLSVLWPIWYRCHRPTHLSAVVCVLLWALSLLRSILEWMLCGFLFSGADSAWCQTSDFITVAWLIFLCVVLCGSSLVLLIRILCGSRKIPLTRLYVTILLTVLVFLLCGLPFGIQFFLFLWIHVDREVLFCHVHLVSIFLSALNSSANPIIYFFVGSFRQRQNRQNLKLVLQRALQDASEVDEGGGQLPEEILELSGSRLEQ
#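 Test system: HEK293 cells stably expressing human MrgX1 receptor; amount: 15,000 cells per well; doses: compound delivered in addition one of three; times: overnight plating before 1 h dye loading; detection: Fluo-4 NW calcium-flux fluorescence, kinetic read; read-out basis: B-scored fluorescence response ratio; controls: positive and negative controls per plate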
# MrgX1 antagonist – antagonists of human MrgX1 receptor, primary screen, HEK293 cells, Fluo-4 calcium flux | Mas-related G-protein coupled receptor member X1 (Homo sapiens), Q96LB2 | BAM8-22 antagonism; stronger effect = lower value | B-score at 10 µM | 310,000 tested, 1.3% active | AID 588676, 2011;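 active = calcium-response B-score plate-corrected more than 3 library SD below zero, starting fluorescence within 5 deviations, no agonist response on first addition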;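 also: peak minus trough fluorescence over baseline after final BAM8-22 challenge near maximal dose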
# RGS4 block – RGS4 inhibitors, primary screen, cell-based, HEK293 M3R inducible RGS4, calcium flux; B-score at 10 µM; 310,000 tested, 0.45% active; Fluo-4 calcium flux; stronger effect = higher value; triggered by carbachol at its EC20;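 active = B-score, a plate-corrected calcium signal, over three deviations above library mean, with baseline fluorescence within five deviations of library mean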;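 also: RGS4 expression induced by doxycycline in cells with stable M3 receptor; B-score is computed from the integrated fluorescence ratio over baseline after carbachol; higher B-score means a larger calcium signal and so more RGS4 inhibition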
# MrgX1 PAM – positive allosteric modulators of MrgX1, primary screen, HEK293 cells, Fluo-4 calcium flux. Mas-related G-protein coupled receptor member X1 (Homo sapiens), Q96LB2. FDSS; stronger effect = higher value. B-score at 10 µM. 310,000 tested, 0.63% active;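 active = plate-corrected calcium response at least 3 library SD above typical, normal starting fluorescence, not activating the receptor alone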;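 also: compound read alongside a low EC10 to EC30 dose of BAM8-22 agonist; peak minus trough fluorescence over baseline measured at the second addition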
# * marks the source's active call; other numbers are inactive results; i = inactive; . = not tested or not shown.
SMILES,RGS4 pot,MrgX1 ag,MrgX1 antagonist,RGS4 block,MrgX1 PAM
O=C(C1CCOCC1)N1CCCC(N2CCN(c3ccc(F)cc3)CC2)C1 (stereo not given),i,i,i,i,i
Nc1ccc(Oc2ccc(F)cc2)nc1,i,i,i,i,i
O=C(Nc1ccccc1)N(Cc1ccccc1)Cc1ccccc1,i,i,i,i,i
O=C(Nc1ccccc1C(=O)O)c1cccc(NC(=O)c2ccccc2Cl)c1,-7*,i,i,i,i
COc1ccc(C(=O)COC(=O)c2cc(S(=O)(=O)NCc3ccccc3)ccc2O)cc1,i,26*,i,i,i
Cc1cc(OCC(=O)NCCCN2CCCC2=O)c2c(C)c(C)c(=O)oc2c1,i,i,i,i,i
CC1(C(=O)N2CC3(CC(c4ccccc4)=NO3)C[C@H]2C(=O)NCC(N)=O)CC1 (stereo not given in full),i,i,-5.6*,i,i
Cc1cc(N/N=C/c2c(O)ccc3ccccc23)nc(-c2ccccc2O)n1,-8*,i,i,i,i
O=C(Cc1cccs1)NNC(=S)NCc1ccco1,-8.2*,i,i,i,i
CCOc1ccccc1/C=N/NC(=O)c1nnn(-c2nonc2N)c1CN1CCCC1,i,i,i,i,i
CCCCCCCCC[n+]1cccc2c3ccccc3ccc21,-8.6*,i,i,i,i
O=S(=O)(c1ccc2c(c1)OCCO2)N1CCC(O)(c2ccc(Cl)cc2)CC1,i,i,i,i,i
CC(C)(C)c1ccc(/C=C/C(=O)N2CCN(c3ncccn3)CC2)cc1,i,i,-6.3*,i,i
CCCOc1ccc(C(=O)NNC(=S)NC(=O)c2cc(-c3ccc(Cl)cc3)nc3ccccc23)cc1,-9*,i,i,i,i
O=C(COC(=O)c1ccc(O)cc1)Nc1cccc(S(=O)(=O)N2CCCCC2)c1,i,i,i,i,i
Cc1cccc(C(=O)OC(C)C(=O)Nc2ccc(S(=O)(=O)N3CCCC3)cc2)c1O (stereo not given),-7.3*,i,i,i,i
O=S(=O)(c1ccc2nc(Nc3ccccc3)ccc2c1)N1CCCCC1,i,i,i,i,i
Clc1cccc(CNc2nc(-c3cccnc3)nc3ccccc23)c1,-9.2*,.,.,i,.
O=C(C[n+]1ccccc1)Nc1ccc(Oc2ccccc2)cc1,-7.6*,i,i,i,i
O=C(CCCSc1ccccc1)Nc1nc(-c2ccco2)c(-c2ccco2)s1,i,i,i,i,i
CCCCCOc1ccc(C(=O)CCN2CCOCC2)cc1,i,i,i,i,i
COc1ccc(Cc2nnc(NC(=O)c3cccc(F)c3)s2)cc1OC,i,i,i,i,i
Cc1ccc2c(c1)/C(=C/c1ccco1)C(=O)N2,i,i,i,i,i
Cc1ccc([N+](=O)[O-])cc1N(CC(=O)NC1CCCC1)S(C)(=O)=O,i,i,i,i,11*
Cc1ccsc1C(=O)N1CCCC(CCC(=O)N2CCN(c3ccccn3)CC2)C1 (stereo not given),i,i,i,i,i
SMILES,RGS4 pot,MrgX1 ag,MrgX1 antagonist,RGS4 block,MrgX1 PAM
O=C(c1ccc(N2CCN(C(=O)c3ccccc3Br)CC2)cc1)c1cccc(F)c1,i,i,i,i,i
CC(=O)Nc1ccc(OCCOc2ccc(/C=C3\C(=N)N4N=C(C(C)C)SC4=NC3=O)cc2)cc1,i,32*,i,i,i
CCCCc1cc(=O)oc2cc(C)cc(OCC(=O)NCc3ccncc3)c12,i,i,i,i,7.2*
CCOc1ccc(NC(=O)CN(C)C(=O)c2cc(-c3ccc(OC)cc3)nc3ccccc23)cc1OCC,-8*,i,i,i,i
CSc1ccc(S(=O)(=O)N2CCC(C(=O)Nc3cccnc3)CC2)cc1,i,i,i,i,i
Cc1ccc(Cl)c(OC(=O)c2nn(C(C)C)c(=O)c3ccccc23)c1,i,i,i,i,i

# From PubChem
